We go through three compounds from ChEMBL document CHEMBL1777686, “Discovery of DA-1229: a potent, long acting dipeptidyl peptidase-4 inhibitor for the treatment of type 2 diabetes” (Bioorg Med Chem Lett, 2011).

The target of one data set is Cytochrome P450 3A4 (Homo sapiens, UniProt P08684). As to the kind of experiment: Inhibition of CYP3A4. It counts as ADME.
A further data set concerns the target Cytochrome P450 2D6 (Homo sapiens, UniProt P10635). The data set is described as follows: Inhibition of CYP2D6. It counts as ADME.
In the next data set the target is Cytochrome P450 2C9 (Homo sapiens, UniProt P11712). The data set is described as follows: Inhibition of CYP2C9. It is filed as ADME.
Sequence of Cytochrome P450 2C9 (P11712 whole entry): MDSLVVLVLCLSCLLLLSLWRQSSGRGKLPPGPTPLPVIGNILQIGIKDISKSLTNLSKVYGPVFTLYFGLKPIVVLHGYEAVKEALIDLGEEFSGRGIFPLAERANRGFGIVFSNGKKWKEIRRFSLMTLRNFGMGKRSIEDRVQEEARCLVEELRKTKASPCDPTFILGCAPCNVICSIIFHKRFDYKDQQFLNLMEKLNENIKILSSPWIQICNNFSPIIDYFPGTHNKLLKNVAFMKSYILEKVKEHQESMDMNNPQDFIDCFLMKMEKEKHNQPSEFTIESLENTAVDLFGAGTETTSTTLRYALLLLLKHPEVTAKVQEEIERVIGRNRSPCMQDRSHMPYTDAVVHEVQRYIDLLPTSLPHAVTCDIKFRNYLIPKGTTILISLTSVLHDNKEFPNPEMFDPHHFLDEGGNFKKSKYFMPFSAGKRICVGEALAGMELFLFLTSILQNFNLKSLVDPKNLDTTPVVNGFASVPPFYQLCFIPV
Another data set concerns the target Cytochrome P450 2C19 (Homo sapiens, UniProt P33261). The data set is described as follows: Inhibition of CYP2C19. It counts as ADME.
For a further data set, the target named is T1, Cytochrome P450 1A2 (Homo sapiens, UniProt P05177).
T1 sequence (P05177 whole entry): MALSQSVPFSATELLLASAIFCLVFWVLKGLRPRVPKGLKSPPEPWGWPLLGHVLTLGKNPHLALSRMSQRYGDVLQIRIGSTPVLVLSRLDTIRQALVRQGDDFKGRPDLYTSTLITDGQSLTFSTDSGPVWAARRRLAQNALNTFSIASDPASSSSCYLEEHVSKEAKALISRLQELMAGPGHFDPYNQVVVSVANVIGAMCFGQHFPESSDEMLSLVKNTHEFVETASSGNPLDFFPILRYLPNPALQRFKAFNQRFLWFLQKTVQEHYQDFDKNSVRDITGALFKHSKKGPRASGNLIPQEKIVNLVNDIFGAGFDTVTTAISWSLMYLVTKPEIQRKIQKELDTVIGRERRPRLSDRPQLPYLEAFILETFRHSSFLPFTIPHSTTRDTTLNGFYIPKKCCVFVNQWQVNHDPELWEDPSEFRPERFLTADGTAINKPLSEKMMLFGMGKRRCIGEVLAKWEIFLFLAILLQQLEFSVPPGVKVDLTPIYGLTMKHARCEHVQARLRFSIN
The data set is described as follows: Inhibition of CYP1A2. It counts as ADME.

The subject of data set [1] is Rattus norvegicus. The data set is described as follows: Inhibition of DPP-4 in Sprague-Dawley rat plasma at 1 mg/kg, po administered as single dose measured at 24 hrs post dose. It counts as functional. The essentials:
(§1)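 SD rats received a single oral dose of 1, 3 or 10 mg/kg. Plasma was sampled from 30 min up to 24 h after dosing, and plasma DPP-4 activity was measured as percent inhibition.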

Data set [2] deals with Rattus norvegicus. The data set is described as follows: Inhibition of DPP-4 in Sprague-Dawley rat plasma at 3 mg/kg, po administered as single dose measured at 24 hrs post dose. It is filed as functional. In a few lines:
as §1

Data set [3] deals with Rattus norvegicus. As to the kind of experiment: Inhibition of DPP-4 in Sprague-Dawley rat plasma at 10 mg/kg, po administered as single dose measured at 24 hrs post dose. It is filed as functional. The essentials: as §1
In data set [4] the test system is Mus musculus. As to the kind of experiment: Antidiabetic activity in po dosed C57BL/6J mouse assessed as reduction in glucose AUC administered 30 mins before glucose challenge measured up to 120 mins by oral glucose tolerance test. It counts as functional, organism-based. The essentials:
(§2)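 Oral dosing in C57BL/6J mice at 0.1, 0.3 or 1.0 mg/kg in 0.5% methylcellulose vehicle, followed by a 2 g/kg glucose challenge 30 min post-dose. […] Percent inhibition was calculated from AUC normalized to non-glucose controls. Means ± SEM.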

The subject of data set [5] is Mus musculus. As to the kind of experiment: Antidiabetic activity in C57BL/6J mouse assessed as inhibition of blood glucose elevation at 1 mg/kg, po administered 30 mins before glucose challenge by oral glucose tolerance test. It is filed as functional. In a few lines: as §2
The nature of data set [6]: Half life in human liver microsomes. It is filed as ADME, Microsome. A general note: Microsomes from liver hold many membrane-bound enzymes, among them those of drug oxidation.
Data set [7] is described as follows: Half life in rat. It is filed as ADME, organism-based. As to conditions: in vivo; call rule not given here.
Data set [8] is described as follows: Clearance in rat. It is filed as ADME, organism-based. The note with it: in vivo.
A short description of data set [9]: Volume of distribution at steady state in rat. It is filed as ADME, organism-based. The note with it: in vivo, read-out: Vdss.
A short description of data set [10]: Oral bioavailability in rat. It counts as ADME, organism-based. The note with it: in vivo.
Data set [11] concerns the target Voltage-gated inwardly rectifying potassium channel KCNH2 (Homo sapiens, UniProt Q12809). As to the kind of experiment: Inhibition of human ERG by patch clamp method.
The species named for data set [12] is Rattus norvegicus. The note with it: Sprague-Dawley, Plasma, 1 mg/kg.

Sequence of Cytochrome P450 3A4 (P08684 whole entry): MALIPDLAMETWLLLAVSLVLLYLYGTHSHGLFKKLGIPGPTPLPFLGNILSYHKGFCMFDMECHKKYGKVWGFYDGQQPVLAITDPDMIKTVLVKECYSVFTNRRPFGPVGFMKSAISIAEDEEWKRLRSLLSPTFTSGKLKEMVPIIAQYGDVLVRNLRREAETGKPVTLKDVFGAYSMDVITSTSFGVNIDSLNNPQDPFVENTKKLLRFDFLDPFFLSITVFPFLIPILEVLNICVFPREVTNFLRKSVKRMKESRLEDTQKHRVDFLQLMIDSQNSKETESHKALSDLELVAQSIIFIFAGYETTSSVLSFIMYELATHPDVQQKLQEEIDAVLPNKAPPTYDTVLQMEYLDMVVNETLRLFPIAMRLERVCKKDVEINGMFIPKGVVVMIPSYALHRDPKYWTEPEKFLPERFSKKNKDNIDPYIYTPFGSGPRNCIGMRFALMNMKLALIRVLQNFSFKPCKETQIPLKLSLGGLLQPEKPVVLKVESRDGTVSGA
Sequence of Cytochrome P450 2C19 (P33261 whole entry): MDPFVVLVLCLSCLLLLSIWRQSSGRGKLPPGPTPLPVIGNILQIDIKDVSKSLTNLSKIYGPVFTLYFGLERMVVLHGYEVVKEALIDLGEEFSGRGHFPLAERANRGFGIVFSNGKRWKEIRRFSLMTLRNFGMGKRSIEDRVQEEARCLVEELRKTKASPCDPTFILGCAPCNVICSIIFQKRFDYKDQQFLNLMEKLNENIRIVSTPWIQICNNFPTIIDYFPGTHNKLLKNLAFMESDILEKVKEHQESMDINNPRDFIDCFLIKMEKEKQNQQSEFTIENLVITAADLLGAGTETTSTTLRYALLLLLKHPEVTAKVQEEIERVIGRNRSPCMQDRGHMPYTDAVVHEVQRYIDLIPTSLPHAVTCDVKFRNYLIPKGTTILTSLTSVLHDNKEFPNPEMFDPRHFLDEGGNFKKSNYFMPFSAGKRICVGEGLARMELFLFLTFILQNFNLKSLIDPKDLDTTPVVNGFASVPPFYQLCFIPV
Sequence of Cytochrome P450 2D6 (P10635 whole entry): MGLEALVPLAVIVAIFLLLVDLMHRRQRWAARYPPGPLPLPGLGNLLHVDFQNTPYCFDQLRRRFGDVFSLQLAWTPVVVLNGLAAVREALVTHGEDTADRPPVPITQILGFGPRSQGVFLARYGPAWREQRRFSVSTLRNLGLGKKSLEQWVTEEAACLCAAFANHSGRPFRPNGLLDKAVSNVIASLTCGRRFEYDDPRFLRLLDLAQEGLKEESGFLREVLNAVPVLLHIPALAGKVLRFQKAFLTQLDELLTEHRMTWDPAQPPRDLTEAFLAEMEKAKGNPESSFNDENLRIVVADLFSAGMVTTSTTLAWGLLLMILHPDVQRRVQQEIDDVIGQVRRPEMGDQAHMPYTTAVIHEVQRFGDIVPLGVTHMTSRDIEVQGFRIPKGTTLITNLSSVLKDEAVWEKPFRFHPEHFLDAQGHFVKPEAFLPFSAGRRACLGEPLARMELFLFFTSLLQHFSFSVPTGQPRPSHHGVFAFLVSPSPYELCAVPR
Sequence of Voltage-gated inwardly rectifying potassium channel KCNH2 (Q12809 whole entry): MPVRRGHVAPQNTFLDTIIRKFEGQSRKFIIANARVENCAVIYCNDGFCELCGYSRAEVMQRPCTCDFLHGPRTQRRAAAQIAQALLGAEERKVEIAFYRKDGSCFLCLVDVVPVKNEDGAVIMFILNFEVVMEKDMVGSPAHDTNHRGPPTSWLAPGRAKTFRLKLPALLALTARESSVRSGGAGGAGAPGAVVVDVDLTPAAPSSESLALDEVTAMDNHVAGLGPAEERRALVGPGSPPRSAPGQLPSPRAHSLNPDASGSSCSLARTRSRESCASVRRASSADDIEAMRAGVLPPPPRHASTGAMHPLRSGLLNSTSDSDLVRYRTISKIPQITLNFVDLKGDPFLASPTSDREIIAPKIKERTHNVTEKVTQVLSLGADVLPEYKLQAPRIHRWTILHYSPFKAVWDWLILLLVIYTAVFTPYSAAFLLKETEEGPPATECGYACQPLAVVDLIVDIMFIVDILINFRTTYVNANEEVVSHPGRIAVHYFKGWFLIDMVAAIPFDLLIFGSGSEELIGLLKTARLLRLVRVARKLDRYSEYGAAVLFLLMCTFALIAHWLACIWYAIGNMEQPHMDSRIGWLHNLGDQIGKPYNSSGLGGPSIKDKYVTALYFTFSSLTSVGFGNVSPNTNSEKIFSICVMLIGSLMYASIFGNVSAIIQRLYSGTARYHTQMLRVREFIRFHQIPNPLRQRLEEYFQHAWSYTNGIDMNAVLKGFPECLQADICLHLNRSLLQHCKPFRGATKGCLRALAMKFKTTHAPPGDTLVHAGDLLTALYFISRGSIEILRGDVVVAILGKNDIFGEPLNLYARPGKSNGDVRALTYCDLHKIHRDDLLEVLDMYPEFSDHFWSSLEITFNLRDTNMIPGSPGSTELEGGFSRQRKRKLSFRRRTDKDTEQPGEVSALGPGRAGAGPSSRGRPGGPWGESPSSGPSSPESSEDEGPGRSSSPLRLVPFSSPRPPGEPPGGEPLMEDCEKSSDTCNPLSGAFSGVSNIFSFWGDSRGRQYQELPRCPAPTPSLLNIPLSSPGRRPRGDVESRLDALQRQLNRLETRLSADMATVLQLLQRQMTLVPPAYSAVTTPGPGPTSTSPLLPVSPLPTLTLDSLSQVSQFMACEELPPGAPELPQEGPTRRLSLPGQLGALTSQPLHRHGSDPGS

As usually defined, the IC50 is the midpoint of a concentration-inhibition curve. `COc1ccc(CN2CCN(C(=O)C[C@H](N)Cc3cc(F)c(F)cc3F)CC2=O)cc1` returned an IC50 on Cytochrome P450 3A4 of 1.07 µM.

Consider `N[C@@H](CC(=O)N1CCNC(=O)[C@H]1CO)Cc1cc(F)c(F)cc1F`, for which the “inhibition (INH)” value against Cytochrome P450 3A4, against Cytochrome P450 2D6, on Cytochrome P450 2C9, at Cytochrome P450 2C19 and against Cytochrome P450 1A2 was “Not Active” throughout.

What is called inhibition in vivo is the percentage by which the read-out fell short of the control. For orientation: half-life means the time in which the quantity being followed falls by half. Low readings indicate rapid decline, high ones slow decline. As usually defined, the clearance is the volume of plasma or blood freed of the substance per unit of time. Broadly, the bioavailability is the share of a dose that reaches the circulation, judged against a reference dose that is usually intravenous. The low end stands for little systemic uptake, the high end for much systemic uptake. Take `CC(C)(C)OC[C@@H]1C(=O)NCCN1C(=O)C[C@H](N)Cc1cc(F)c(F)cc1F` [EVOGLIPTIN]: the inhibition in vivo at 1 mg/kg in the data set on Rattus norvegicus [1] is 72.5%; in the data set on Mus musculus [5], 63%. In the data set with Rattus norvegicus [2], this compound came in with an inhibition in vivo at 3 mg/kg of 82.9%. This compound yielded an inhibition in vivo at 10 mg/kg in the data set on Rattus norvegicus [3] of 87.2%. Besides, in the data set on Mus musculus [4], the Activity entry was “Dose-dependent effect”. Also, the INH at Cytochrome P450 3A4, at Cytochrome P450 2D6, at Cytochrome P450 2C9, on Cytochrome P450 2C19 and at Cytochrome P450 1A2 was above 50 µM throughout. For the same compound, the half-life in data set [6] is above 1.5 h; in data set [7], 6.1 h. In addition, in data set [8], the clearance worked out at 3.63 L/h/kg. Moreover, in data set [9], the Vd amounted to 12 L/kg. For the same compound, the bioavailability in data set [10] is 74.8%. In addition, in data set [11], it took 79.6 µM to reach half-maximal inhibition (IC50). Also, the inhibition entry in the data set listed under Rattus norvegicus [12] is “Dose-dependent effect”.
